According to ChEMBL document CHEMBL3611989, “Discovery and characterization of aryl isonitriles as a new class of compounds versus methicillin- and vancomycin-resistant Staphylococcus aureus” (Eur J Med Chem, 2015):
≈ marks a conversion by molar mass, not a printed value.

How the values were obtained:
Staphylococcus aureus [1] = test: Antimicrobial activity against methicillin-resistant Staphylococcus aureus NRS119 assessed as reduction in bacterial growth incubated for 18 to 20 hrs at 37 degC by broth microdilution method; format: functional
Procedure, shortened: (§1)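 Modified CLSI broth microdilution. Bacterial suspension of about 1 × 10^5 CFU/mL in tryptic soy broth. Each agent was added in triplicate to the first row and serially diluted down the plate. Plates were incubated at 37 °C for 18-20 h. MIC was read as the lowest concentration with no visible growth.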

J774 [2] = format: cell-based; conditions: mouse, j774, 2 h, 128 µM
Staphylococcus aureus [3] = test: Bactericidal activity against methicillin-resistant Staphylococcus aureus USA300; format: functional
Staphylococcus aureus [4] = test: Antimicrobial activity against methicillin-resistant Staphylococcus aureus USA500 assessed as reduction in bacterial growth incubated for 18 to 20 hrs at 37 degC by broth microdilution method; format: functional; procedure, shortened: as §1
Staphylococcus aureus [5] = test: Antimicrobial activity against methicillin-sensitive Staphylococcus aureus NRS72 assessed as reduction in bacterial growth incubated for 18 to 20 hrs at 37 degC by broth microdilution method; format: functional; procedure, shortened: as §1
Staphylococcus aureus [6] = test: Antimicrobial activity against methicillin-resistant Staphylococcus aureus USA300 assessed as reduction in bacterial growth incubated for 18 to 20 hrs at 37 degC by broth microdilution method; format: functional; procedure, shortened: as §1
Staphylococcus aureus [7] = test: Antimicrobial activity against methicillin-resistant Staphylococcus aureus USA200 assessed as reduction in bacterial growth incubated for 18 to 20 hrs at 37 degC by broth microdilution method; format: functional; procedure, shortened: as §1
Staphylococcus aureus [8] = test: Antimicrobial activity against vancomycin-resistant Staphylococcus aureus VRS2 assessed as reduction in bacterial growth incubated for 18 to 20 hrs at 37 degC by broth microdilution method; format: functional; procedure, shortened: as §1
Staphylococcus aureus [9] = test: Antimicrobial activity against methicillin-resistant Staphylococcus aureus USA100 assessed as reduction in bacterial growth incubated for 18 to 20 hrs at 37 degC by broth microdilution method; format: functional; procedure, shortened: as §1
Staphylococcus aureus [10] = test: Antimicrobial activity against methicillin-resistant Staphylococcus aureus USA700 assessed as reduction in bacterial growth incubated for 18 to 20 hrs at 37 degC by broth microdilution method; format: functional; procedure, shortened: as §1
J774 [11] = test: Cytotoxicity against mouse J774 cells assessed as reduction in cell viability at 64 uM incubated for 2 hrs by MTS assay; format: cell-based; conditions: j774, 2 h
Procedure, shortened: (§2)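 Murine J774 macrophages grown in DMEM with 10% FBS at 37 °C, 5% CO2. Compounds were tested in triplicate at 16, 32, 64 and 128 μM for 2 h, with DMSO-matched vehicle controls. MTS reagent was then added and absorbance read at OD490. Viability is given as percent of DMSO-treated cells (mean of triplicate ± standard deviation), compared by paired t-test (P < 0.05).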

J774 [12] = test: Cytotoxicity against mouse J774 cells assessed as reduction in cell viability at 32 uM incubated for 2 hrs by MTS assay; format: cell-based; conditions: j774, 2 h; procedure, shortened: as §2
Staphylococcus aureus [13] = test: Antimicrobial activity against vancomycin-intermediate-resistant Staphylococcus aureus NRS1 assessed as reduction in bacterial growth incubated for 18 to 20 hrs at 37 degC by broth microdilution method; format: functional; procedure, shortened: as §1
[14] = Kinetic solubility of the compound in PBS; format: physicochemical; conditions: read-out: Kinetic_solubility
J774 [15] = test: Cytotoxicity against mouse J774 cells assessed as reduction in cell viability up to 64 uM incubated for 2 hrs by MTS assay; format: cell-based; conditions: j774, 2 h; procedure, shortened: as §2
[16] = Metabolic stability in human liver microsomes assessed as compound remaining incubated for 60 mins in presence of NADPH; format: ADME; conditions: read-out: Stability
[17] = Selectivity index, ratio of cytotoxicity against mouse J774 cells by MTS assay to MIC for methicillin-resistant Staphylococcus aureus; format: toxicity, cell-based; conditions: read-out: Selectivity Index
[18] = Metabolic stability in human liver microsomes assessed as compound remaining incubated for 60 mins in absence of NADPH; format: ADME; conditions: read-out: Stability

SMILES	MIC (Staphylococcus aureus [1])	Activity (J774 [2])	MBC (Staphylococcus aureus [3])	MIC (Staphylococcus aureus [4])	MIC (Staphylococcus aureus [5])	MIC (Staphylococcus aureus [6])	MIC (Staphylococcus aureus [7])	MIC (Staphylococcus aureus [8])	MIC (Staphylococcus aureus [9])	MIC (Staphylococcus aureus [10])	Activity (J774 [11])	Activity (J774 [12])	MIC (Staphylococcus aureus [13])	solubility kinetic [14]	Activity (J774 [15])	remaining at 1 h [16]	selectivity ratio [17]	remaining at 1 h [18]
[C-]#[N+]c1ccccc1/C=C(\CC)c1ccccc1	64 µM (≈ 14.9 µg/mL)	Non-toxic	> 128 µM	32 µM (≈ 7.47 µg/mL)	8 µM (≈ 1.87 µg/mL)	32 µM (≈ 7.47 µg/mL)	16 µM (≈ 3.73 µg/mL)	32 µM (≈ 7.47 µg/mL)	8 µM (≈ 1.87 µg/mL)	8 µM (≈ 1.87 µg/mL)	Non-toxic	Non-toxic	8 µM (≈ 1.87 µg/mL)	–	–	–	–	–
[C-]#[N+]c1ccccc1/C=C/c1ccccc1	4 µM (≈ 0.821 µg/mL)	Toxic	–	32 µM (≈ 6.57 µg/mL)	–	4 µM (≈ 0.821 µg/mL)	4 µM (≈ 0.821 µg/mL)	32 µM (≈ 6.57 µg/mL)	2 µM (≈ 0.411 µg/mL)	4 µM (≈ 0.821 µg/mL)	Non-toxic	Non-toxic	2 µM (≈ 0.411 µg/mL)	15.6 µM (≈ 3.2 µg/mL)	Non-toxic	24%	16	51%
[C-]#[N+]c1ccccc1/C=C/c1ccc(OC)cc1	32 µM (≈ 7.53 µg/mL)	Toxic	–	> 128 µM	4 µM (≈ 0.941 µg/mL)	16 µM (≈ 3.76 µg/mL)	2 µM (≈ 0.471 µg/mL)	32 µM (≈ 7.53 µg/mL)	8 µM (≈ 1.88 µg/mL)	8 µM (≈ 1.88 µg/mL)	Non-toxic	Non-toxic	4 µM (≈ 0.941 µg/mL)	–	–	–	–	–
[C-]#[N+]c1ccccc1/C=C/c1cccc(OC)c1	32 µM (≈ 7.53 µg/mL)	Non-toxic	–	32 µM (≈ 7.53 µg/mL)	8 µM (≈ 1.88 µg/mL)	16 µM (≈ 3.76 µg/mL)	4 µM (≈ 0.941 µg/mL)	32 µM (≈ 7.53 µg/mL)	8 µM (≈ 1.88 µg/mL)	16 µM (≈ 3.76 µg/mL)	Non-toxic	Non-toxic	4 µM (≈ 0.941 µg/mL)	–	–	–	–	–
[C-]#[N+]c1ccccc1/C=C/c1ccccc1OC	16 µM (≈ 3.76 µg/mL)	Toxic	–	8 µM (≈ 1.88 µg/mL)	8 µM (≈ 1.88 µg/mL)	8 µM (≈ 1.88 µg/mL)	8 µM (≈ 1.88 µg/mL)	16 µM (≈ 3.76 µg/mL)	8 µM (≈ 1.88 µg/mL)	8 µM (≈ 1.88 µg/mL)	Non-toxic	Non-toxic	4 µM (≈ 0.941 µg/mL)	–	–	–	–	–
[C-]#[N+]c1ccccc1/C=C/c1ccc(F)cc1	16 µM (≈ 3.57 µg/mL)	Toxic	–	16 µM (≈ 3.57 µg/mL)	4 µM (≈ 0.893 µg/mL)	8 µM (≈ 1.79 µg/mL)	2 µM (≈ 0.446 µg/mL)	32 µM (≈ 7.14 µg/mL)	8 µM (≈ 1.79 µg/mL)	8 µM (≈ 1.79 µg/mL)	Non-toxic	Non-toxic	4 µM (≈ 0.893 µg/mL)	–	–	–	–	–
[C-]#[N+]c1ccccc1/C=C/c1ccccc1F	32 µM (≈ 7.14 µg/mL)	Toxic	–	16 µM (≈ 3.57 µg/mL)	4 µM (≈ 0.893 µg/mL)	16 µM (≈ 3.57 µg/mL)	2 µM (≈ 0.446 µg/mL)	32 µM (≈ 7.14 µg/mL)	8 µM (≈ 1.79 µg/mL)	8 µM (≈ 1.79 µg/mL)	Non-toxic	Non-toxic	4 µM (≈ 0.893 µg/mL)	–	–	–	–	–
[C-]#[N+]c1ccccc1/C=C/c1cccc(F)c1	128 µM (≈ 28.6 µg/mL)	Toxic	–	128 µM (≈ 28.6 µg/mL)	8 µM (≈ 1.79 µg/mL)	32 µM (≈ 7.14 µg/mL)	16 µM (≈ 3.57 µg/mL)	128 µM (≈ 28.6 µg/mL)	16 µM (≈ 3.57 µg/mL)	16 µM (≈ 3.57 µg/mL)	Toxic	Non-toxic	8 µM (≈ 1.79 µg/mL)	–	–	–	–	–
[C-]#[N+]c1ccccc1/C=C/c1ccc(C(F)(F)F)cc1	16 µM (≈ 4.37 µg/mL)	Toxic	–	16 µM (≈ 4.37 µg/mL)	4 µM (≈ 1.09 µg/mL)	8 µM (≈ 2.19 µg/mL)	2 µM (≈ 0.547 µg/mL)	16 µM (≈ 4.37 µg/mL)	4 µM (≈ 1.09 µg/mL)	2 µM (≈ 0.547 µg/mL)	Non-toxic	Non-toxic	2 µM (≈ 0.547 µg/mL)	–	–	–	–	–
[C-]#[N+]c1ccccc1/C=C/c1ccccc1C(F)(F)F	> 128 µM	Toxic	–	16 µM (≈ 4.37 µg/mL)	8 µM (≈ 2.19 µg/mL)	32 µM (≈ 8.74 µg/mL)	16 µM (≈ 4.37 µg/mL)	32 µM (≈ 8.74 µg/mL)	16 µM (≈ 4.37 µg/mL)	16 µM (≈ 4.37 µg/mL)	Non-toxic	Non-toxic	8 µM (≈ 2.19 µg/mL)	–	–	–	–	–
[C-]#[N+]c1ccccc1/C=C/c1ccc(C)cc1	64 µM (≈ 14 µg/mL)	Toxic	–	32 µM (≈ 7.02 µg/mL)	16 µM (≈ 3.51 µg/mL)	16 µM (≈ 3.51 µg/mL)	4 µM (≈ 0.877 µg/mL)	32 µM (≈ 7.02 µg/mL)	4 µM (≈ 0.877 µg/mL)	8 µM (≈ 1.75 µg/mL)	Non-toxic	Non-toxic	4 µM (≈ 0.877 µg/mL)	–	–	–	–	–
[C-]#[N+]c1ccccc1/C=C/c1ccccn1	128 µM (≈ 26.4 µg/mL)	Toxic	–	64 µM (≈ 13.2 µg/mL)	64 µM (≈ 13.2 µg/mL)	16 µM (≈ 3.3 µg/mL)	64 µM (≈ 13.2 µg/mL)	32 µM (≈ 6.6 µg/mL)	64 µM (≈ 13.2 µg/mL)	32 µM (≈ 6.6 µg/mL)	Non-toxic	Non-toxic	64 µM (≈ 13.2 µg/mL)	–	–	–	–	–
[C-]#[N+]c1ccccc1/C=C/c1cccnc1	64 µM (≈ 13.2 µg/mL)	Non-toxic	–	32 µM (≈ 6.6 µg/mL)	64 µM (≈ 13.2 µg/mL)	16 µM (≈ 3.3 µg/mL)	32 µM (≈ 6.6 µg/mL)	32 µM (≈ 6.6 µg/mL)	32 µM (≈ 6.6 µg/mL)	32 µM (≈ 6.6 µg/mL)	Non-toxic	Non-toxic	64 µM (≈ 13.2 µg/mL)	–	–	–	–	–
[C-]#[N+]c1cccc(/C=C/c2ccccc2)c1	64 µM (≈ 13.1 µg/mL)	Toxic	–	> 128 µM	16 µM (≈ 3.28 µg/mL)	16 µM (≈ 3.28 µg/mL)	32 µM (≈ 6.57 µg/mL)	32 µM (≈ 6.57 µg/mL)	32 µM (≈ 6.57 µg/mL)	16 µM (≈ 3.28 µg/mL)	Non-toxic	Non-toxic	32 µM (≈ 6.57 µg/mL)	–	–	–	–	–
CC/C(=C\c1ccccc1)c1ccccc1	> 128 µM	Toxic	–	> 128 µM	> 128 µM	> 128 µM	> 128 µM	> 128 µM	> 128 µM	> 128 µM	Non-toxic	Non-toxic	> 128 µM	–	Non-toxic	–	–	–
CC(=O)CC(c1ccccc1)c1c(O)c2ccccc2oc1=O (stereo not drawn) [WARFARIN]	–	–	–	–	–	–	–	–	–	–	–	–	–	–	–	93%	–	94%
